# Assay results as given in ChEMBL document CHEMBL2046337, “Inhibitors for Bacterial Cell-Wall Recycling” (ACS Med Chem Lett, 2012).
# Active and inactive are the calls of the source. The rule behind the calls is not given here.
# T1: Membrane-bound lytic murein transglycosylase B (Escherichia coli (strain K12), UniProt P41052)
# T1 sequence (P41052 whole entry): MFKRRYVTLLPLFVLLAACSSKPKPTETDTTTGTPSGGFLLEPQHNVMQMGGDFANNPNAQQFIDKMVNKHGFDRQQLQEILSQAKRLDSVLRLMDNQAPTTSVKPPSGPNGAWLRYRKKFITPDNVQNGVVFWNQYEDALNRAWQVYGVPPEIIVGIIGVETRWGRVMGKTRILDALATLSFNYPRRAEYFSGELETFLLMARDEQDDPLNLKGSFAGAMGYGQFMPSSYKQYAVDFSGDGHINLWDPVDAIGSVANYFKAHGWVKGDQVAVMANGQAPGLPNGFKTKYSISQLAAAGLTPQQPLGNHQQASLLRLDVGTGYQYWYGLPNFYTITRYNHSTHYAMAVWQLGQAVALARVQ
# B1: Beta-hexosaminidase (Pseudomonas aeruginosa (strain ATCC 15692 / PAO1 / 1C / PRS 101 / LMG12228)), Q9HZK0 (protein)
# chain: MQGSLMLDIGGTWLTAEDRQILRHPEVGGLIIFARNIEHPAQVRELCAAIRAIRPDLLLAVDQEGGRVQRLRQGFVRLPAMRAIADNPNAEELAEHCGWLMATEVQAVGLDLSFAPVLDLDHQRSAVVGSRAFEGDPERAALLAGAFIRGMHAAGMAATGKHFPGHGWAEADSHVAIPEDARSLEEIRRSDLVPFARLAGQLDALMPAHVIYPQVDPQPAGFSRRWLQEILRGELKFDGVIFSDDLSMAGAHVVGDAASRIEAALAAGCDMGLVCNDRASAELALAALQRLKVTPPSRLQRMRGKGYANTDYRQQPRWLEALSALRAAQLID
# Columns and labels:
# [1] = Activity at NagZ expressed in Escherichia coli BL21 DE3 after 35 mins by HPLC analysis
# [2] = Ratio of Kcat to Km for NagZ expressed in Escherichia coli BL21 DE3 after 35 mins by HPLC analysis
# [3] = target: T1, Membrane-bound lytic murein transglycosylase B; assay: Binding affinity to Escherichia coli K12 MG1655 His6x-tagged MltB lytic transglycosylase assessed as intrinsic fluorescence of tryptophan and/or tyrosine residues of enzyme; set-up: species or system Escherichia coli K-12
# Summary of the method: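 MltB at 0.25 μM in 50 mM HEPES pH 7.6, 0.20 M NaCl, Brij-35, titrated with aliquots of 42 mM aqueous compound stock; equilibrated at 25 °C with stirring after each addition. Emission read at 334.06 nm (excitation 280 nm, scan 290-450 nm), corrected for dilution. Kd from fit to one-site saturation model, with or without a non-specific binding term.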
# Beta-hexosaminidase = Beta-hexosaminidase (Pseudomonas aeruginosa (strain ATCC 15692 / PAO1 / 1C / PRS 101 / LMG12228), UniProt Q9HZK0); assay: Competitive inhibition of Pseudomonas aeruginosa PAO1 NagZ using PNP-GlcNAc as substrate assessed as release of 4-nitrophenolate ion after 4 mins by spectrophotometric analysis
# Summary of the method: (§1)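 His-tagged NagZ, purified by Ni-affinity, at 40 nM in PBS pH 7.4 (500 µL reaction). Substrate was PNP-GlcNAc at 0.1–1 mM. 4-Nitrophenolate release was followed at 400 nm for 4 min at 25 °C, in triplicate.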
# [4] = target: Beta-hexosaminidase (Pseudomonas aeruginosa (strain ATCC 15692 / PAO1 / 1C / PRS 101 / LMG12228)) (UniProt Q9HZK0); assay: Inhibition of Pseudomonas aeruginosa PAO1 NagZ using PNP-GlcNAc as substrate assessed as release of 4-nitrophenolate ion after 4 mins by spectrophotometric analysis
# Summary of the method: as §1
# [5] = substrate: CO[C@@H]1O[C@H](CO)[C@@H](O[C@@H]2O[C@H](CO)[C@@H](O)[C@H](O)[C@H]2NC(C)=O)[C@H](O[C@H](C)C(=O)N[C@@H](C)C(=O)N[C@H](CCC(=O)N[C@@H](CCC[C@@H](N)C(=O)O)C(=O)N[C@H](C)C(=O)N[C@H](C)C(=O)O)C(=O)O)[C@H]1NC(C)=O; assay: Activity at Pseudomonas aeruginosa PAO1 NagZ after 35 mins by HPLC analysis
# Summary of the method: (§2)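 His-tagged NagZ (pET28a, expressed in E. coli BL21 star (DE3), Ni-affinity purified) at 40 nM in PBS pH 7.4. Substrate was GlcNAc-anhMurNAc-pentapeptide or GlcNAc-MurNAc-pentapeptide at 0.15–0.9 mM, 25 °C, 35 min. Reactions were stopped with two volumes of 0.075% TFA. Substrate and product were quantified by C18 reversed-phase HPLC against an internal standard (Nα,Nε-diacetyl-L-Lys-D-Ala-D-Ala).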
# [6] = substrate: CO[C@@H]1O[C@H](CO)[C@@H](O[C@@H]2O[C@H](CO)[C@@H](O)[C@H](O)[C@H]2NC(C)=O)[C@H](O[C@H](C)C(=O)N[C@@H](C)C(=O)N[C@H](CCC(=O)N[C@@H](CCC[C@@H](N)C(=O)O)C(=O)N[C@H](C)C(=O)N[C@H](C)C(=O)O)C(=O)O)[C@H]1NC(C)=O; assay: Ratio of Kcat to Km for Pseudomonas aeruginosa PAO1 NagZ after 35 mins by HPLC analysis
# Summary of the method: as §2
molecule,measurement,setting,value
CC(=O)N[C@H]1[C@H](O[C@H]2[C@H](O[C@H](C)C(=O)N[C@@H](C)C(=O)N[C@H](CCC(=O)N[C@@H](CCC[C@@H](N)C(=O)O)C(=O)N[C@H](C)C(=O)N[C@H](C)C(=O)O)C(=O)O)[C@@H](NC(C)=O)[C@@H]3OC[C@H]2O3)O[C@H](CO)[C@@H](O)[C@@H]1O,Km,[1],104 µM
same,kcat,[1],6.6 s⁻¹
same,kcat/Km,[2],6.3 ×10⁴ /M/s
CC(=O)N[C@H]1CN[C@H](CO)[C@@H](O)[C@@H]1O,Kd,[3],174 µM
same,Ki,Beta-hexosaminidase,0.3 µM
CC(=O)N[C@H]1CN[C@H](CO)[C@@H](O)[C@@H]1O[C@H](C)C(=O)N[C@@H](C)C(=O)N[C@H](CCC(=O)O)C(=O)O,Kd,[3],1010 µM
same,inhibition,[4],Active
same,Ki,Beta-hexosaminidase,33 µM
CC(=O)N[C@H]1CN[C@H](CO)[C@@H](O)[C@@H]1O[C@H](C)C(=O)N[C@@H](C)C(=O)O,Kd,[3],189 µM
same,inhibition,[4],Active
same,Ki,Beta-hexosaminidase,35 µM
CC(=O)N[C@H]1CN[C@H](CO)[C@@H](O)[C@@H]1O[C@H](C)C(=O)O,Kd,[3],1000 µM
same,inhibition,[4],Active
same,Ki,Beta-hexosaminidase,51 µM
B1,Km,[5],165 µM
same,kcat,[5],0.77 s⁻¹
same,kcat/Km,[6],0.5 ×10⁴ /M/s
